According to publication PMC10262665 (Science (New York, N.Y.), 2023):
pIC50, pKd: −log10 of the molar value.

Assays:
PGAM2 = target: T1, PGAM2 (Homo sapiens, UniProt P15259); assay: MIDAS protein-metabolite interaction screen; format: binding; conditions: significant PMI Q < 0.01
T1 sequence (P15259 1-253): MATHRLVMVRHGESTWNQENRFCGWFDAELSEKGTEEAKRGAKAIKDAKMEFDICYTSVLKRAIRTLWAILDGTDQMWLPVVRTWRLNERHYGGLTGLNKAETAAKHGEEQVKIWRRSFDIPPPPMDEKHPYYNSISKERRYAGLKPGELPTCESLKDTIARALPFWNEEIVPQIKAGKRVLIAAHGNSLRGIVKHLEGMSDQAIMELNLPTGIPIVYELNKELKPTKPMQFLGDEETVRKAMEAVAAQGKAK
In short: (§1)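 Purified protein is separated from a defined metabolite library by a semipermeable dialysis membrane that passes metabolites but not protein, then incubated to relative equilibrium. Protein is denatured and removed. Metabolites in both chambers are quantified by flow injection analysis–MS, with methods optimized for each pool. The between-chamber fold change is normalized and corrected for nonspecific interactions.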

PGAM1 = PGAM1 (Homo sapiens, UniProt P18669); assay: MIDAS protein-metabolite interaction screen; format: binding; conditions: significant PMI Q < 0.01
In short: as §1

ENO2 = ENO2 (Homo sapiens, UniProt P09104); assay: Differential scanning fluorimetry; format: binding; conditions: DSF, ENO2
ENO1 = ENO1 (Homo sapiens, UniProt P06733); assay: Differential scanning fluorimetry; format: binding; conditions: DSF, ENO1
LDHB = LDHB (Homo sapiens, UniProt P07195); assay: MIDAS protein-metabolite interaction screen; format: binding; conditions: significant PMI Q < 0.01
In short: as §1

LDHA [1] = target: T2, LDHA (Homo sapiens, UniProt P00338); assay: MIDAS protein-metabolite interaction screen; format: binding; conditions: significant PMI Q < 0.01
In short: as §1

GAPDH = GAPDH (Homo sapiens, UniProt P04406); assay: MIDAS protein-metabolite interaction screen; format: binding; conditions: significant PMI Q < 0.01
Sestrin2 = target: T3, Sestrin2 (Homo sapiens, UniProt P58004); assay: MIDAS protein-metabolite interaction screen; format: binding; conditions: significant PMI Q < 0.01
T3 sequence (P58004 1-480): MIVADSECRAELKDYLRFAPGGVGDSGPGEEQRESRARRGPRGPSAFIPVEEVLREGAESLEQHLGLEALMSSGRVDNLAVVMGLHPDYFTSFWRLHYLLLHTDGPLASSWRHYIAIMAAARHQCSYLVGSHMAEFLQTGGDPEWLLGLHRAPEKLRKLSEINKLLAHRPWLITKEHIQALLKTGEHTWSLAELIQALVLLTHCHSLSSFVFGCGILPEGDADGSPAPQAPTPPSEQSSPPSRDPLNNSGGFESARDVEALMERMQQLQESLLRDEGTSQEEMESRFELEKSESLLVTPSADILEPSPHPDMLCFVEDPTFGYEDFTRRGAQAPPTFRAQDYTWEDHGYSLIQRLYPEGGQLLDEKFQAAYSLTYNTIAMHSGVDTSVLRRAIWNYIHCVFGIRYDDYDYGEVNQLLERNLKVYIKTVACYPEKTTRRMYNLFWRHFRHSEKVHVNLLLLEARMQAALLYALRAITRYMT
In short: as §1

CASTOR1 = target: T4, CASTOR1 (Homo sapiens, UniProt Q8WTX7); assay: MIDAS; format: binding; conditions: significant PMI Q < 0.01
T4 sequence (Q8WTX7 1-329): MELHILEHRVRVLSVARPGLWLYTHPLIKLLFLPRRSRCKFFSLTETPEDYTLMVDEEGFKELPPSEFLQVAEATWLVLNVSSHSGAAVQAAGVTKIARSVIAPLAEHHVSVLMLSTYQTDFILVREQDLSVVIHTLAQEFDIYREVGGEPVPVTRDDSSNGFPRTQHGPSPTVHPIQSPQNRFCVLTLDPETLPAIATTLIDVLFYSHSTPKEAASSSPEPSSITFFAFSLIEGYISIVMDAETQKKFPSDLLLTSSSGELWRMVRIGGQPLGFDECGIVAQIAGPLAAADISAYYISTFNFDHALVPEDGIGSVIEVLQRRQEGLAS
In short: as §1

H9c2 rat cardiomyoblasts [2] = assay: 13C-glucose metabolic tracing into lactate; format: cell-based; conditions: for labeling of lactate from 13C-glucose: BSA-conjugated palmitate vs BSA
H9c2 rat cardiomyoblasts [3] = assay: 13C-lactate metabolic tracing into pyruvate; format: cell-based
LDHA [4] = target: T2, LDHA; assay: LDH enzyme activity assay; format: biochemical; conditions: for inhibition of LDHA enzyme activity: in vitro; for pIC50: LDHA enzyme activity, acyl-CoAs
In short: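 LDH isoform activity measured in vitro with test metabolites (adenosine nucleotides, CoA and acyl-CoAs) over a concentration range. IC50 is derived from the inhibition curves. Mode of inhibition is assessed against NAD and lactate.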

[5] = dimethylated fatty acid analogs

Chain of GAPDH (P04406 whole entry): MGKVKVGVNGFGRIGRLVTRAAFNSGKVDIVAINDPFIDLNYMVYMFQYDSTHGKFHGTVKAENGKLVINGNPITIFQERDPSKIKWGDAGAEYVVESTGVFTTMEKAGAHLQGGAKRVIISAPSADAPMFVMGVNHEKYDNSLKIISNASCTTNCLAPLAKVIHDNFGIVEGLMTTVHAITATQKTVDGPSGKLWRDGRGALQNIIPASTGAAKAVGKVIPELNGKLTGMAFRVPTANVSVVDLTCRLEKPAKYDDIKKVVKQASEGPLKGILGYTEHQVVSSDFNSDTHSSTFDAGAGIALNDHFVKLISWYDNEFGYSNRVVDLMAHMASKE
Chain of LDHB (P07195 whole entry): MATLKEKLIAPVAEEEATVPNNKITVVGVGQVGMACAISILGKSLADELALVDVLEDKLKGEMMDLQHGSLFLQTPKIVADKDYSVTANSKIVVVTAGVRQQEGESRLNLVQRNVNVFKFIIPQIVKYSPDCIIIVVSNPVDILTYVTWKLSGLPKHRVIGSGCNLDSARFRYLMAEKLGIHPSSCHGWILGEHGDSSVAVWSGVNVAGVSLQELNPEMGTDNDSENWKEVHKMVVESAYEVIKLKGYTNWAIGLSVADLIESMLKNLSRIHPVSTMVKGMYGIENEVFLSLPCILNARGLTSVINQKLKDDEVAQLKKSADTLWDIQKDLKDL
Chain of ENO2 (P09104 whole entry): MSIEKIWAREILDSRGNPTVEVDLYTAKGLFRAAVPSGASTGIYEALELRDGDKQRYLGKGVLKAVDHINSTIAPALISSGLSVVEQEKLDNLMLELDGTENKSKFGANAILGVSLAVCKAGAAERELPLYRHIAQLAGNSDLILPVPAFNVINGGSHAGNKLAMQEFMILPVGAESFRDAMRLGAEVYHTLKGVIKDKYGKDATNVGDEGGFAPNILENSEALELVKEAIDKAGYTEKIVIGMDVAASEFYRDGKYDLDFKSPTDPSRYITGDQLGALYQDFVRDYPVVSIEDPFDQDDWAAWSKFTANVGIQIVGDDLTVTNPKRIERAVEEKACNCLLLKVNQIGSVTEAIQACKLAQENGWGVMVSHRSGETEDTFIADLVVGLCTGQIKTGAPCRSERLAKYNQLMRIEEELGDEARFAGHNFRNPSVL
Chain of PGAM1 (P18669 whole entry): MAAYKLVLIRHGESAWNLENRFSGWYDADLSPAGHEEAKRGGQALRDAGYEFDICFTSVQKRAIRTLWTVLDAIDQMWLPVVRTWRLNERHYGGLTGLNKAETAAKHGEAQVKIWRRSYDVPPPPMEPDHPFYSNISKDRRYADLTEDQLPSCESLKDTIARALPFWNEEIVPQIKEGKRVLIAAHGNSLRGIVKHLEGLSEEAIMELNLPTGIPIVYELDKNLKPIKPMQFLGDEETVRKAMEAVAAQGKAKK
Chain of ENO1 (P06733 whole entry): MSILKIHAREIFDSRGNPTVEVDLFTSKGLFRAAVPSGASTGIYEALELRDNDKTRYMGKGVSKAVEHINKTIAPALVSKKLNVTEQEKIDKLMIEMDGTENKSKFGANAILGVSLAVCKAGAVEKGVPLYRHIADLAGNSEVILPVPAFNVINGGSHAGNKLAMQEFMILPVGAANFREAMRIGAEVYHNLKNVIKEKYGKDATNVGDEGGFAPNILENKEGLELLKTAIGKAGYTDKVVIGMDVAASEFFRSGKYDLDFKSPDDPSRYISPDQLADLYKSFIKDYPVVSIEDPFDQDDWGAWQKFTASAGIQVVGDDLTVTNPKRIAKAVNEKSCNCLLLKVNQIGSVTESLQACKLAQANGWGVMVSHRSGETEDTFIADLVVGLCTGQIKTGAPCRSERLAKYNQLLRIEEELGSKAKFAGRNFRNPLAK

O=C(O)[C@H](O)COP(=O)(O)O [3PG, 3-phosphoglycerate]
MIDAS protein-metabolite interaction (PGAM2): interacted
MIDAS protein-metabolite interaction (PGAM1): interacted

O=C(O)[C@@H](CO)OP(=O)(O)O [2PG, 2-phosphoglycerate]
pKd (ENO2; read-out: apparent dissociation constant (KD app)): 3.54
pKd (ENO1; read-out: apparent dissociation constant (Kd app)): 3.53

Cc1cc2nc3c(=O)[nH]c(=O)nc-3n(C[C@H](O)[C@H](O)[C@H](O)COP(=O)(O)OP(=O)(O)OC[C@H]3O[C@@H](n4cnc5c(N)ncnc54)[C@H](O)[C@@H]3O)c2cc1C [flavin adenine dinucleotide]
MIDAS protein-metabolite interaction (LDHB): interactions
MIDAS protein-metabolite interaction (LDHA [1]): interactions

O=C(O)CC(=O)C(=O)O [oxaloacetate]
MIDAS protein-metabolite interaction (LDHB): interactions
MIDAS protein-metabolite interaction (LDHA [1]): interactions

CC(C)(CO[P@@](=O)(O)O[P@@](=O)(O)OC[C@H]1O[C@@H](n2cnc3c(N)ncnc32)[C@H](O)[C@@H]1OP(=O)(O)O)[C@@H](O)C(=O)NCCC(=O)NCCSC(=O)CC(=O)O [malonyl-coenzyme A]
MIDAS protein-metabolite interaction (GAPDH): interacted

CC(C)C[C@H](N)C(=O)O [leucine]
MIDAS protein-metabolite interaction (Sestrin2): most enriched interactors

CC[C@H](C)[C@H](N)C(=O)O [isoleucine]
MIDAS protein-metabolite interaction (Sestrin2): most enriched interactors

N[C@@H](CO)C(=O)O [serine]
thermal stabilization of protein upon ligand binding (ENO2): not
thermal stabilization of protein upon ligand binding (ENO1): not

N[C@@H](Cc1ccc(OP(=O)(O)O)cc1)C(=O)O [phosphotyrosine]
thermal stabilization of protein upon ligand binding (ENO2): not
thermal stabilization of protein upon ligand binding (ENO1): not

NCCCN [1,3-diaminopropane]
MIDAS protein-metabolite interaction (Sestrin2): bind
MIDAS protein-metabolite interaction (CASTOR1): bind

CCCCCC(=O)OCC(COP(=O)(O)OC1C(O)C(OP(=O)(O)O)C(OP(=O)(O)O)C(OP(=O)(O)O)C1O)OC(=O)CCCCC (centres unmarked) [PIP3, phosphatidylinositol-3,4,5-trisphosphate C-6]
MIDAS protein-metabolite interaction (PGAM2): interacted

O=C(O)C(COP(=O)(O)O)OP(=O)(O)O (centres unmarked) [2,3-BPG, 2,3-bisphosphoglycerate]
MIDAS protein-metabolite interaction (GAPDH): interacted
MIDAS protein-metabolite interaction (PGAM2): interacted
MIDAS protein-metabolite interaction (PGAM1): interacted

CCCCCCCCCCCCCCCC(=O)O [Palmitate, palmitate]
labeling of lactate from 13C-glucose (H9c2 rat cardiomyoblasts [2]; Ldhb−/− H9c2 cells): decreased
labeling of lactate from 13C-glucose (H9c2 rat cardiomyoblasts [2]; WT H9c2 cells): decreased
pyruvate labeling from 13C-lactate (H9c2 rat cardiomyoblasts [3]; Ldha−/− H9c2 cells): unaffected
pyruvate labeling from 13C-lactate (H9c2 rat cardiomyoblasts [3]; Ldha−/−Ldhb−/− H9c2 cells): unaffected
generation of m+3 pyruvate from 13C-lactate (H9c2 rat cardiomyoblasts [3]; Ldhb−/− H9c2 cells): blunted
generation of m+3 pyruvate from 13C-lactate (H9c2 rat cardiomyoblasts [3]; WT H9c2 cells): blunted

CC(O)(CC(=O)O)CC(=O)SCCNC(=O)CCNC(=O)[C@H](O)C(C)(C)COP(=O)(O)OP(=O)(O)OC[C@H]1O[C@@H](n2cnc3c(N)ncnc32)[C@H](O)[C@@H]1OP(=O)(O)O (some centres unmarked) [HMG-CoA, 3-hydroxy-3-methylglutaryl-CoA]
MIDAS protein-metabolite interaction (GAPDH): interacted

NCCCCN=C(N)N [agmatine]
MIDAS protein-metabolite interaction (Sestrin2): bind
MIDAS protein-metabolite interaction (CASTOR1): bind

CCCCCCCCCCCCCCCCC(C)(C)C(=O)O [DiMeSte, 2,2-dimethyl-stearate, reference compound]
13C-glucose tracing (H9c2 rat cardiomyoblasts [2]; [5]): inhibited
13C-lactate tracing (H9c2 rat cardiomyoblasts [3]; [5]): inhibited

NC(=O)c1ccc[n+]([C@@H]2O[C@H](COP(=O)([O-])OP(=O)(O)OC[C@H]3O[C@@H](n4cnc5c(N)ncnc54)[C@H](O)[C@@H]3O)[C@@H](O)[C@H]2O)c1 [NAD, nicotinamide adenine dinucleotide]
MIDAS protein-metabolite interaction (GAPDH): interacted
MIDAS protein-metabolite interaction (LDHB): interactions
MIDAS protein-metabolite interaction (LDHA [1]): interactions

phosphate
thermal stabilization of protein upon ligand binding (ENO2): not
thermal stabilization of protein upon ligand binding (ENO1): not

CC(C)(COP(=O)(O)OP(=O)(O)OC[C@H]1O[C@@H](n2cnc3c(N)ncnc32)[C@H](O)[C@@H]1OP(=O)(O)O)[C@@H](O)C(=O)NCCC(=O)NCCS [CoA, coenzyme A]
inhibition of LDHA enzyme activity (LDHA [4]): Neither

CCCCCC(=O)OCC(COP(=O)(O)OC1C(O)C(O)C(OP(=O)(O)O)C(OP(=O)(O)O)C1O)OC(=O)CCCCC (centres unmarked) [PIP2, phosphatidylinositol-4,5-bisphosphate C-6]
MIDAS protein-metabolite interaction (PGAM2): interacted

NCCCCCN [cadaverine]
MIDAS protein-metabolite interaction (Sestrin2): bind
MIDAS protein-metabolite interaction (CASTOR1): bind

CCCCCCCCCCCCCCCCCCCC(=O)SCCNC(=O)CCNC(=O)[C@H](O)C(C)(C)COP(=O)(O)OP(=O)(O)OC[C@H]1O[C@@H](n2cnc3c(N)ncnc32)[C@H](O)[C@@H]1OP(=O)(O)O [C20:0-CoA, arachidoyl-CoA]
pIC50 (LDHA [4]): ~6.00

CCCCCCCCCCCCCCC(C)(C)C(=O)SCCNC(=O)CCNC(=O)C(O)C(C)(C)COP(=O)(O)OP(=O)(O)OCC1OC(n2cnc3c(N)ncnc32)C(O)C1OP(=O)(O)O (centres unmarked) [DiMePal-CoA, reference compound]
inhibition of LDHA enzyme activity (LDHA [4]): inhibited

CCCCCCCC/C=C\CCCCCCCC(=O)SCCNC(=O)CCNC(=O)[C@H](O)C(C)(C)COP(=O)(O)OP(=O)(O)OC[C@H]1O[C@@H](n2cnc3c(N)ncnc32)[C@H](O)[C@@H]1OP(=O)(O)O [C18:1-CoA, oleoyl-CoA]
pIC50 (LDHA [4]): ~6.00

NC(=O)c1ccc[n+]([C@@H]2O[C@H](COP(=O)([O-])O)[C@@H](O)[C@H]2O)c1 [nicotinamide mononucleotide]
MIDAS protein-metabolite interaction (LDHB): interactions
MIDAS protein-metabolite interaction (LDHA [1]): interactions

CSCC[C@H](N)C(=O)O [methionine]
MIDAS protein-metabolite interaction (Sestrin2): most enriched interactors

CN(CC(=O)O)C(=N)NP(=O)(O)O [creatine-phosphate]
MIDAS protein-metabolite interaction (GAPDH): interacted

NC(=O)C1=CN([C@@H]2O[C@H](COP(=O)(O)OP(=O)(O)OC[C@H]3O[C@@H](n4cnc5c(N)ncnc54)[C@H](O)[C@@H]3O)[C@@H](O)[C@H]2O)C=CC1 [NADH]
MIDAS protein-metabolite interaction (LDHB): interactions
MIDAS protein-metabolite interaction (LDHA [1]): interactions

CCC/C=C/C/C=C/C=C/C=N/NN=O [triacsin C, reference compound]
effect on palmitate-mediated inhibition of lactate labeling (H9c2 rat cardiomyoblasts [2]; 13C-glucose tracing in presence of palmitate): prevented
effect on palmitate-mediated inhibition of pyruvate labeling (H9c2 rat cardiomyoblasts [3]; 13C-lactate tracing in presence of palmitate): prevented

O=P(O)(O)O[C@@H]1[C@H](O)[C@H](O)[C@@H](OP(=O)(O)O)[C@H](OP(=O)(O)O)[C@H]1O [inositol-1,4,5-trisphosphate]
MIDAS protein-metabolite interaction (GAPDH): interacted
MIDAS protein-metabolite interaction (PGAM1): interacted

N=C(N)NCCC[C@H](N)C(=O)O [arginine]
MIDAS protein-metabolite interaction (CASTOR1): most enriched interactors

Nc1ncnc2c1ncn2[C@@H]1O[C@@H]2COP(=O)(O)O[C@H]2[C@H]1O [cAMP, cyclic adenosine monophosphate]
MIDAS protein-metabolite interaction (GAPDH): interacted

C=C(OP(=O)(O)O)C(=O)O [PEP, phosphoenolpyruvate]
MIDAS protein-metabolite interaction (PGAM2): interacted
MIDAS protein-metabolite interaction (PGAM1): interacted

CCCCCCCCCCCC(=O)SCCNC(=O)CCNC(=O)[C@H](O)C(C)(C)COP(=O)(O)OP(=O)(O)OC[C@H]1O[C@@H](n2cnc3c(N)ncnc32)[C@H](O)[C@@H]1OP(=O)(O)O [C12:0-CoA, lauroyl-CoA]
pIC50 (LDHA [4]): < 4.00
